Here are results for 24 compounds from PubChem BioAssay.

Assay [1] in a line: S. cerevisiae growth inhibition in permissive medium (OD615), pilot counter-assay for S. cerevisiae lifespan shortening project, permissive growth control (AID 705;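 active means growth inhibition above 25% in both replicates, a cutoff set 3 SD above the mean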). To be noted: OD615, 24 h, at 10 µM, hits give high values. The essentials: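 System: Engineered DeaD yeast | Buffer or medium: SC raffinose/galactose permissive medium | Doses: 10 µM single dose, 0.25% DMSO | Times: 24 h exposure, 30 °C | Measured by: OD615 turbidity read | Read-out: Yeast growth inhibition indicated by reduced 24 h OD615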

Assay [2] is described as follows: S. cerevisiae growth inhibition in restrictive medium, OD615, pilot screen, restrictive growth control, yeast lifespan reduction project (AID 706;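 active means growth inhibition above a set limit, 3 SD over mean compound inhibition, in both replicates, cut at about 43% in these data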;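 further: modified DeaD lifespan yeast strain shifted to restrictive glucose medium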). To be noted: OD615, 48 h, at 10 µM, hits give high values. An outline of the steps: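 Assay system: engineered S. cerevisiae DeaD strain; Buffer or medium: CSMM-D glucose medium; Dosing: 10 µM compound, 0.25% DMSO; Times: cell pre-growth 4 h, compound exposure 48 h, 30 °C; Detection: absorbance (optical density) measured at 615 nm.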

Assay [3] in a line: doxorubicin toxicity protection in MRP-1 cells – H69AR cells, CellTiter-Glo, duplicate, MRP-1 activator project, pilot screen (AID 807;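 active means viability increase at or above a cutoff of the median across tested compounds plus 3 SD, cut at about 8.5% in these data, passing the limit was not always enough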;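 further: compound pretreatment 18-22 h then 72 h combined with doxorubicin; 0% = doxorubicin alone and 100% = vehicle without doxorubicin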). To be noted: H69AR viability with doxorubicin, CellTiter-Glo luminescence; at 10 µM; hits give high values.
Assay [4] in a line: viability of HCT116 without oncogenic beta-catenin – human colon tumor cells, pilot screen (AID 823;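 active means cell viability at or below a set limit in both duplicate runs, the limit being the all-compound median minus 4 SD, cut at about 23% in these data, passing the limit was not always enough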;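 further: 0% = wells killed by 20 µM Hyamine and 100% = untreated DMSO cell wells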). To be noted: HCT116 beta-catenin knockout viability, CellTiter-Glo, 60 h; at 10 µM; hits give low values.
Assay [5] can be described thus: viability of PTEN-null HCT116 cells – cell-based, HCT116 clonal line, CellTiter-Glo, pilot screen (AID 824).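 Further: 0% = 20 µM Hyamine control and 100% = vehicle cell control.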 To be noted: HCT116 PTEN-deleted viability, 60 h, at 10 µM, hits give low values. On the technique in general: In ATP-based viability assays light output follows the ATP content of the culture.
Assay [6] can be described thus: RAM pathway blockade in budding yeast – dse1pr::URA3 reporter, 5-FOA selection, pilot screen (AID 869;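 active means inhibition over a set limit, the all-compound mean plus 3 SD, in both replicate runs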;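 further: 0% = DMSO wells with no growth and 100% = 10 µM 1-NA-PP1 with full growth; RAM network block rescues cells from 5-FOA so hits raise OD615 growth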). To be noted: S. cerevisiae dse1pr::URA3 5-FOA growth, OD615, 2 d; at 10 µM; hits give high values; strain carries analog-sensitive mutant Cbk1 kinase.
Assay [7] in a line: RAM signaling pathway blockade in yeast – S. cerevisiae, Pdr1DBD-CYC8 efflux-inhibited sensitized strain, primary screen (AID 1298;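 active means RAM network inhibition above 8.4% in each of two replicates, 3 SD over the compound average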;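 further: 0% = DMSO untreated cells without growth and 100% = 10 µM 1-NA-PP1 full growth; higher means more yeast growth rescued from 5-FOA killing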). To be noted: S. cerevisiae cbk1-as DSE1-URA3 strain, 5-FOA growth OD615, 2 d; at 50 µM; hits give high values.

Structures are written as SMILES. Values without a mark were called inactive. Inconclusive results are not listed. Calls of active or inactive are those of the source.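 How the source made its calls, unless noted: active means viability at or below 27.92% in each of two runs, the all-compound median minus 4 SD; inconclusive means no clear call, values can overlap the other calls; inactive means the rest.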

One may read the viability as a read-out of living cells in per cent, often relative to untreated cells. The inhibition is the percentage by which the read-out fell short of the control. As for `O=C1c2ccccc2S(=O)(=O)N1CC(O)COc1ccc(Br)cc1` (stereo not drawn), the growth inhibition is -2.32% in assay [1] and 5.18% in assay [2]. For the same compound, the viability increase in assay [3] was -0.35%. Besides, the viability was 106% in assay [4] and 97.4% in assay [5]. Besides, the inhibition in assay [6] was 1.39%. In addition, the RAM network inhibition in assay [7] is 2.2%.
For the compound `Cc1ccc2oc(=O)c3cnn(CC(=O)NCCCOC(C)C)c3c2c1`, the values for the growth inhibition in assay [1] and in assay [2] were -9.03% and -7.34%, respectively. Also, the viability increase in assay [3] is -2.72%. Moreover, the viability in assay [4] was 106%; in assay [5], 94.2%. In addition, in assay [6], the inhibition is 1.87%. Also, in assay [7], the RAM network inhibition is 8.19%.
Regarding `CC(C)N(CCCNC(=O)CC1Oc2ccccc2NC1=O)Cc1ccccc1` (stereo not drawn), the growth inhibition is 2.46% in assay [1] and 10.3% in assay [2]. Further, the viability increase in assay [3] is -1.49%. Further, the viability is 89.3% in assay [4] and 97.7% in assay [5]. The inhibition in assay [6] was 0.47%. Also, the RAM network inhibition in assay [7] was 3.18%.
On to `CC(=O)Nc1nonc1-c1nc2ccccc2n1N(C(C)=O)C(C)=O`, for which the growth inhibition in assay [1] was 3.74%; in assay [2], 8.55%. Also, the viability increase in assay [3] is -2.77%. For the same compound, the figures for the viability in assay [4] and in assay [5] were 93.2% and 93.5%, respectively. The inhibition in assay [6] was 2.67%. The RAM network inhibition in assay [7] is 3.63%.
Regarding `COc1cccc(C2CC(=O)N3CN(c4ccccc4F)CSC3=C2C#N)c1` (stereo not drawn), the growth inhibition in assay [1] was 6.38%; in assay [2], 2.71%. The viability increase in assay [3] is -1.76%. Moreover, the viability was 102% in assay [4] and 94.3% in assay [5]. Further, the inhibition in assay [6] is 2.96%. Further, the RAM network inhibition in assay [7] is 5.8%.
In the case of `CCc1nnc(NC(=O)CSc2nccn2-c2cccc(C)c2)s1`, the results for the growth inhibition in assay [1] and in assay [2] were -8.43% and 11.6%, respectively. The viability increase in assay [3] is 0.02%. Moreover, the viability in assay [4] is 109%; in assay [5], 98.1%. In addition, the inhibition in assay [6] was 0.64%. In addition, the RAM network inhibition in assay [7] was 5.11%.
`Cn1c(SCC(=O)Nc2ccc(F)cc2F)nnc1-c1cccnc1`: the growth inhibition is -13.9% in assay [1] and -8.12% in assay [2]. Besides, the viability increase in assay [3] is -0.94%. Also, the viability in assay [4] is 104%; in assay [5] it was 95%. The inhibition in assay [6] is 3.28%. Further, in assay [7], the RAM network inhibition is -0.27%.
For `O=C1c2cccnc2C(=O)N1Cc1cccs1`, the figures for the growth inhibition in assay [1] and in assay [2] were -1.61% and -4.64%, respectively. Besides, the viability increase in assay [3] is -0.5%. For the same compound, the viability is 98.5% in assay [4] and 102% in assay [5]. In addition, the inhibition in assay [6] is 1.4%. In addition, in assay [7], the RAM network inhibition is 0.21%.
As for `CC(C)NS(=O)(=O)c1ccc(NC(=O)c2cccnc2)cc1`, the growth inhibition was -12.7% in assay [1] and -17.3% in assay [2]. The viability increase in assay [3] is -0.51%. Also, the viability was 112% in assay [4] and 97.1% in assay [5]. The inhibition in assay [6] was 1.95%. In addition, the RAM network inhibition in assay [7] is 1.31%.
Take `CCOc1ccc(N2CC(=O)SC2=S)cc1`: the growth inhibition in assay [1] was -6.07%; in assay [2], -0.73%. Also, in assay [3], the viability increase was 1.09%. Further, the figures for the viability in assay [4] and in assay [5] were 96.3% and 95.9%, respectively. Further, the inhibition in assay [6] is 0.425%. Besides, in assay [7], the RAM network inhibition was 7.05%.
Turning to `CC1CC(C)CN(CCCNC(=O)Cn2ncc3c(=O)oc4ccccc4c32)C1` (stereo not drawn), the growth inhibition in assay [1] was -0.3%; in assay [2], 0.08%. For the same compound, in assay [3], the viability increase was -1.86%. Moreover, the figures for the viability in assay [4] and in assay [5] were 99% and 101%, respectively. The inhibition in assay [6] is 3.87%. Moreover, the RAM network inhibition in assay [7] was 5%.
With `Cn1nnnc1SCC(=O)c1cccs1`, the growth inhibition is -23.8% in assay [1] and -13% in assay [2]. In assay [3], the viability increase is -2.93%. For the same compound, the viability in assay [4] was 93%; in assay [5] it was 90.9%. Besides, the inhibition in assay [6] was 1.24%. In assay [7], the RAM network inhibition is 1.92%.
In the case of `CCOc1ccc(NC(=O)c2ccc(N)cc2)cc1`, the growth inhibition was -1.98% in assay [1] and -14.4% in assay [2]. In assay [3], the viability increase was -2.73%. Further, the viability is 91.8% in assay [4] and 89.2% in assay [5]. Moreover, the inhibition in assay [6] was 2.77%. In addition, in assay [7], the RAM network inhibition was 2.88%.
For the compound `COc1ccc(CN2CCNC(=O)C2CC(=O)O)cc1OC` (stereo not drawn), the growth inhibition in assay [1] is -14.2%; in assay [2] it was -7.95%. In assay [3], the viability increase is 1.18%. Moreover, the viability in assay [4] is 105%; in assay [5], 101%. The inhibition in assay [6] was 0.38%. Besides, the RAM network inhibition in assay [7] was -0.52%.
Turning to `CC(=O)c1cccc(NC(=O)c2cnn3ccccc23)c1`, the figures for the growth inhibition in assay [1] and in assay [2] were -8.43% and -17.2%, respectively. Moreover, in assay [3], the viability increase was -2.54%. The viability in assay [4] is 95.5%; in assay [5], 84.4%. For the same compound, the inhibition in assay [6] was 1.73%. Further, the RAM network inhibition in assay [7] was 4.75%.
Consider `CC1CCCC(C)N1C(=O)Cn1c(=O)sc2ccccc21` (stereo not drawn), for which the growth inhibition in assay [1] was -4.41%; in assay [2], 8.62%. For the same compound, the viability increase in assay [3] is -3.08%. Further, the viability is 97.8% in assay [4] and 90.6% in assay [5]. Moreover, the inhibition in assay [6] is 0.87%. In assay [7], the RAM network inhibition was 4.18%.
Consider `Cc1nc(SCC(=O)Nc2cccc(Cl)c2)n[nH]1`, for which the results for the growth inhibition in assay [1] and in assay [2] were -4.9% and -4.81%, respectively. Also, the viability increase in assay [3] is -1.48%. Also, the viability in assay [4] was 97%; in assay [5], 97.7%. Moreover, in assay [6], the inhibition was 0.56%. The RAM network inhibition in assay [7] was -0.63%.
Consider `COC(=O)c1ccc2c(c1)N(Cc1cc(C)ccc1C)C(=O)c1ccccc1S2=O` (stereo not drawn), for which the growth inhibition was -0.815% in assay [1] and -2.77% in assay [2]. Moreover, the viability increase in assay [3] is -2.53%. For the same compound, the values for the viability in assay [4] and in assay [5] were 96.8% and 91.9%, respectively. Further, the inhibition in assay [6] is 0.92%. For the same compound, the RAM network inhibition in assay [7] is 3.53%.
As for `CC(C)CC(=O)Nc1c2c(nn1-c1ccc(F)cc1)CSC2`, the results for the growth inhibition in assay [1] and in assay [2] were -13.9% and -14.5%, respectively. For the same compound, the viability increase in assay [3] was -1.7%. Further, the figures for the viability in assay [4] and in assay [5] were 91.1% and 90.9%, respectively. For the same compound, the inhibition in assay [6] was 1.46%. For the same compound, the RAM network inhibition in assay [7] was 5.43%.
On to `c1ccc(N2CCN(C3CCSC3)CC2)cc1` (stereo not drawn), for which the growth inhibition is -20.2% in assay [1] and -15.7% in assay [2]. For the same compound, the viability increase in assay [3] is 1.11%. Also, the viability in assay [4] is 96%; in assay [5], 94.3%. For the same compound, the inhibition in assay [6] was 1.05%. Also, the RAM network inhibition in assay [7] was -1.2%.
Regarding `Cc1cc(/C=N/n2cnnc2)c(C)n1-c1ccc(OCc2ccc(F)cc2)cc1`, the growth inhibition is -2.2% in assay [1] and 32.3% in assay [2]. The viability increase in assay [3] was -5.79%. Besides, the viability was 10.2% (active) in assay [4] and 11.8% (active) in assay [5]. Moreover, the inhibition in assay [6] is 1.71%. For the same compound, the RAM network inhibition in assay [7] is 8.48%.
In the case of `COC(=O)C(Cc1ccccc1)NC(=O)CSc1nc(C)cc(=O)[nH]1` (stereo not drawn), the growth inhibition in assay [1] was -8.37%; in assay [2], -4.86%. Besides, the viability increase in assay [3] is -2.4%. Also, the viability in assay [4] was 101%; in assay [5], 91.7%. Further, the inhibition in assay [6] was 1.4%. For the same compound, in assay [7], the RAM network inhibition was -0.21%.
As for `Cc1csc2nc(CNS(=O)(=O)c3ccc4c(c3)OCCO4)cn12`, the growth inhibition in assay [1] is 4.07%; in assay [2], -5.18%. For the same compound, in assay [3], the viability increase was -1.85%. The viability in assay [4] was 91.9%; in assay [5], 85.7%. Also, the inhibition in assay [6] is 3.93%. In addition, the RAM network inhibition in assay [7] is 2.03%.
Take `CCc1n[nH]c2c1/C(=N\O)CC(C)(C)C2`: the growth inhibition is -4.62% in assay [1] and -1.83% in assay [2]. Moreover, the viability increase in assay [3] was -2.26%. The results for the viability in assay [4] and in assay [5] were 99.4% and 108%, respectively. Also, the inhibition in assay [6] was 1.68%. The RAM network inhibition in assay [7] was 1.03%.
